RGS4 block – human RGS4 inhibition; HEK293 M3R/RGS4 inducible, Fluo-4 calcium flux; active compounds read high; triggered by carbachol at its EC20; B-score at 10 µM; 0.45% of 310,000 active;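 active = B-score, a plate-corrected calcium signal, over three deviations above library mean, with baseline fluorescence within five deviations of library mean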;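 note: RGS4 expression induced by doxycycline in cells with stable M3 receptor; B-score is computed from the integrated fluorescence ratio over baseline after carbachol; higher B-score means a larger calcium signal and so more RGS4 inhibition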
Target sequence (P49798 whole entry, looked up): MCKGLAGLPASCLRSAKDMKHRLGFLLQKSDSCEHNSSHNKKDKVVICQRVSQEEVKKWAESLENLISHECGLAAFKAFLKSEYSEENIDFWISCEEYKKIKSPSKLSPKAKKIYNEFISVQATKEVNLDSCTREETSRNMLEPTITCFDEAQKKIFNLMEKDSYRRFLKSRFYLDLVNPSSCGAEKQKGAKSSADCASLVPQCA
MrgX1 antagonist – human MrgX1 receptor antagonism, primary screen | AID 588676 | Q96LB2 | B-score at 10 µM | MRGX1-HEK293 calcium flux, Fluo-4, BAM8-22 antagonism; active compounds read low | 1.3% of 310,000 active;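 active = calcium-response B-score plate-corrected more than 3 library SD below zero, starting fluorescence within 5 deviations, no agonist response on first addition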;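 note: peak minus trough fluorescence over baseline after final BAM8-22 challenge near maximal dose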
Target sequence (Q96LB2 whole entry, looked up): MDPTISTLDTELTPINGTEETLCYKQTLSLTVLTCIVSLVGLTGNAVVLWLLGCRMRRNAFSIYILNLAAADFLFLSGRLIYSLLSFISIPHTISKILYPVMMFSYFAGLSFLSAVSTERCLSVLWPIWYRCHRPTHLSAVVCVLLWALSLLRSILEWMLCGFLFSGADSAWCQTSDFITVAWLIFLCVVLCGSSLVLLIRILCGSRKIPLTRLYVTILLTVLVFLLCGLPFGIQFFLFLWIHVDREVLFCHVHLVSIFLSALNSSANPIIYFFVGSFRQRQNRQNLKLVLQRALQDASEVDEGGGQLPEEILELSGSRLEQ
MrgX1 agonist – activates human MrgX1 receptor signaling | Q96LB2 | MrgX1-HEK293 cells, Fluo-4 calcium fluorescence, agonist mode; active compounds read high | B-score at 10 µM | 0.44% of 310,000 active;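 active = calcium response B-score plate-corrected fluorescence ratio at least 3 library SD, with starting fluorescence B-score inside 5 SD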
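Assay system: stable human MrgX1 HEK293 cell line. Quantity: 15,000 cells per well. Schedule: cells plated overnight, dye loaded 0.5 h 37 °C, 0.5 h room temperature. Detection: Fluo-4 NW calcium-flux fluorescence, kinetic read. Read-out basis: peak-minus-minimum fluorescence over baseline, converted to B scores. Control set: positive and negative control wells on each plate.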
RGS4 act – RGS4 potentiation or activation. HEK293 M3R/inducible RGS4, carbachol calcium flux Fluo4; active compounds read low. B-score at 10 µM. 0.92% of 310,000 active. AID 463111;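 active = B-score of the integrated calcium signal more than 4 SD below the library mean, with starting fluorescence not abnormally high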;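 note: negative B-score means reduced calcium response which marks RGS4 activation or potentiation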
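Also added: carbachol at ECmax as muscarinic agonist stimulus; Assay system: HEK293 cells with stable M3R and inducible RGS4; Timing: overnight RGS4 induction, 30 min dye load 37 °C, 20 min compound RT; Measured by: Fluo4-AM (2 µM) calcium-flux fluorescence, kinetic read.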
MrgX1 allo act – human MrgX1 positive allosteric modulation, primary screen. Q96LB2. MrgX1-HEK293, Fluo-4 calcium flux, FDSS; active compounds read high. B-score at 10 µM. 0.63% of 310,000 active. AID 588675;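 active = plate-corrected calcium response at least 3 library SD above typical, normal starting fluorescence, not activating the receptor alone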;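 note: compound read alongside a low EC10 to EC30 dose of BAM8-22 agonist; peak minus trough fluorescence over baseline measured at the second addition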
MrgX1 PAM conf – confirmation of human MrgX1 receptor positive allosteric modulators; shares compounds with MrgX1 allo act; MrgX1-HEK293, Fluo-4 calcium fluorescence, FDSS; activation (ratio percentage), % at 10 µM; 13% of 1,200 active; AID 602413;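 active = ratio at least 3 SD above the weak peptide control, stable starting fluorescence, no direct agonism earlier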;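 note: compound followed by low BAM8-22 agonist challenge near EC20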
HEK293 Ca flux – activity in parental HEK293 cells lacking MrgX1; shares compounds with MrgX1 antagonist; Fluo-4 calcium fluorescence, FDSS; fluorescence ratio F(max-min)/F0 at 10 µM; 2% of 4,000 active; AID 624111;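 active = duplicate-averaged calcium fluorescence ratio at least three times the standard deviation of buffer wells, a nonspecific response in parental cells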
HEK293 Ca counter – activity in parental HEK293 cells without MrgX1; 0.4% of 4,000 active; fluorescence ratio F(max-min)/F0 at 10 µM; parental HEK293 calcium flux, Fluo-4 fluorescence ratio; active compounds read high; shares compounds with MrgX1 antagonist;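 active = calcium fluorescence ratio, averaged over duplicates, at least 3 SD of the buffer-well ratio, meaning a nonspecific response in receptor-free cells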;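 note: untransfected parental HEK293 lacking MrgX1 used as counterscreen for MrgX1 allosteric activators; fluorescence change taken during the second addition on a kinetic imager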
HEK293 Ca cntr2 – MrgX1 activator counter-screen hit in parental HEK293 cells. AID 624115. 8.7% of 4,000 active. shares compounds with MrgX1 antagonist. fluorescence ratio F(max-min)/F0 at 10 µM. Fluo-4 calcium fluorescence (FDSS); active compounds read high;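 active = calcium fluorescence ratio at least three times the spread of buffer wells, meaning a non-specific response in parental cells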
An asterisk follows results filed as active. A selection: hits, their analogues and other compounds. The true share with any hit is near 3.5%.

`Cc1cc(C)cc(NC(=S)N2CCC(NC(=O)C3CCCCC3)CC2)c1` gave RGS4 block inactive, MrgX1 antagonist inactive, MrgX1 agonist inactive, RGS4 act inactive, MrgX1 allo act 8.57*, MrgX1 PAM conf inactive, HEK293 Ca flux inactive, HEK293 Ca counter inactive and HEK293 Ca cntr2 inactive.
For Cc1cccc(NC(=O)C(=O)NCCc2c[nH]c3ccccc23)c1C the results were RGS4 block inactive, MrgX1 antagonist inactive, MrgX1 agonist inactive, RGS4 act inactive and MrgX1 allo act inactive.
Screening CCOC(=O)N1CCC(N2C(=O)c3ccc(C(=O)O)cc3C2=O)CC1 returned RGS4 block inactive, MrgX1 antagonist inactive, MrgX1 agonist inactive, RGS4 act inactive and MrgX1 allo act inactive.
Screening CC(=O)Cc1nsc(NC(=O)c2ccc(Br)o2)n1 returned RGS4 block inactive, MrgX1 antagonist inactive, MrgX1 agonist inactive, RGS4 act inactive, MrgX1 allo act 7.4*, MrgX1 PAM conf inactive, HEK293 Ca flux inactive, HEK293 Ca counter inactive and HEK293 Ca cntr2 inactive.
CCOc1ccccc1N(CC(=O)NC1CCCCC1)S(=O)(=O)c1ccc(C)cc1 was read as RGS4 block inactive, MrgX1 antagonist inactive, MrgX1 agonist inactive, RGS4 act inactive, MrgX1 allo act 9.19*, MrgX1 PAM conf inactive, HEK293 Ca flux inactive, HEK293 Ca counter inactive and HEK293 Ca cntr2 inactive.
Screening Cc1ccnc(NC(=O)c2ccc(Cl)s2)c1 returned RGS4 block inactive, MrgX1 antagonist inactive, MrgX1 agonist inactive, RGS4 act inactive, MrgX1 allo act 8.48*, MrgX1 PAM conf inactive, HEK293 Ca flux inactive, HEK293 Ca counter inactive and HEK293 Ca cntr2 inactive.
`Oc1ccc(NC(=S)N=Nc2c(O)[nH]c3ccc(Br)cc23)cc1` gave RGS4 block inactive and RGS4 act inactive.
For Cc1ccc(NC2(C#N)C(=O)Nc3ccccc32)cc1C (centres undefined) the results were RGS4 block inactive, MrgX1 antagonist inactive, MrgX1 agonist inactive, RGS4 act inactive, MrgX1 allo act 8.97*, MrgX1 PAM conf inactive, HEK293 Ca flux inactive, HEK293 Ca counter inactive and HEK293 Ca cntr2 47.4*.
For Cc1cccc(OCC(=O)Nc2ccccc2N2CCCC2)c1C the results were RGS4 block inactive, MrgX1 antagonist inactive, MrgX1 agonist inactive, RGS4 act inactive, MrgX1 allo act 26.2*, MrgX1 PAM conf 25.2%*, HEK293 Ca flux inactive, HEK293 Ca counter inactive and HEK293 Ca cntr2 inactive.
`O=S(=O)(c1ccccc1)N1CCC2(CC1)OCCO2` gave RGS4 block inactive, MrgX1 antagonist inactive, MrgX1 agonist inactive, RGS4 act inactive and MrgX1 allo act inactive.
COc1ccccc1-n1nnnc1SCC(=O)NC1CCCCC1 was read as RGS4 block inactive, MrgX1 antagonist inactive, MrgX1 agonist inactive, RGS4 act inactive and MrgX1 allo act inactive.
Screening COc1nc(NC(=O)c2ccc(F)cc2)nc(OC)c1-c1ccccc1 returned RGS4 block inactive, MrgX1 antagonist inactive, MrgX1 agonist inactive, RGS4 act inactive, MrgX1 allo act 8.15*, MrgX1 PAM conf inactive, HEK293 Ca flux inactive, HEK293 Ca counter inactive and HEK293 Ca cntr2 inactive.

Source: PubChem BioAssay
